Each structure is given as a SMILES string.
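Further: active if original authors judged signal statistically different from baseline.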

This experiment has as its target T1, OR1G1 (Homo sapiens) (UniProt P47890).
T1 sequence (whole entry): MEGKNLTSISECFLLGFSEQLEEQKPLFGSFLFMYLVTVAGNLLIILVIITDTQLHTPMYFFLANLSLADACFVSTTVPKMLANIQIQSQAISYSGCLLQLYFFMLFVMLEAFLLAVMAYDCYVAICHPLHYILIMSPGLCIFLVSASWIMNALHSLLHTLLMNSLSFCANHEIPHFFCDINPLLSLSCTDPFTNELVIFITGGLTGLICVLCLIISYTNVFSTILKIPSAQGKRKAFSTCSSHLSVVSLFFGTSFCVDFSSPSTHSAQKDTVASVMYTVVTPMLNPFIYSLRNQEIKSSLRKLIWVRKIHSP
The conditions noted are these: stereoisomer not certain. A digest of the protocol:
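Whether a receptor–molecule pair is responsive (active) rests on the original authors' judgment that its measured signal was statistically different from baseline. Pairs without that judgment are non-responsive (inactive). Sources used varied assay methods, commonly transient luciferase assays in mammalian cell lines.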
`O=c1ccc2ccccc2o1`: the “odorant receptor agonist call” value was “active”.

In the case of `CSC`, the “odorant receptor agonist call” value is “inactive”.

For the molecule `CCCCCCC(=O)[O-].[H+]`, the “odorant receptor agonist call” value was “inactive”.

On to `CCCCCCC(=O)OCC`, for which the “odorant receptor agonist call” value is “inactive”.

For the molecule `CCCCCCCC(C)O` (stereo not given), the “odorant receptor agonist call” value is “active”.

Turning to `Cc1occc(=O)c1O`, the “odorant receptor agonist call” value is “active”.

With `O=C(O)C=Cc1ccccc1`, the “odorant receptor agonist call” value was “inactive”.

In the case of `CCCCCCCCCCCC=O`, the “odorant receptor agonist call” value was “inactive”.

As for `c1ccc2[nH]ccc2c1`, the “odorant receptor agonist call” value was “inactive”.

On to `CC12CCC(CC1=O)C2(C)C` (stereo not given), for which the “odorant receptor agonist call” value is “active”.

Regarding `CCCCC(O)CCC` (stereo not given), the “odorant receptor agonist call” value was “active”.

With `CCCCCC=O`, the “odorant receptor agonist call” value is “active”.

`CCCCCCC(=O)CC`: the “odorant receptor agonist call” value was “active”.

For `CCCCCCCCCO`, the “odorant receptor agonist call” value is “active”.

Regarding `CCCC(=O)SC`, the “odorant receptor agonist call” value is “active”.

For the molecule `CC(=O)C(C)O` (stereo not given), the “odorant receptor agonist call” value was “active”.

`CCCCCC(=O)OCC`: the “odorant receptor agonist call” value is “inactive”.

In the case of `Cc1cnccn1`, the “odorant receptor agonist call” value is “active”.

For the molecule `Cc1ccc(C(C)C)c(O)c1`, the “odorant receptor agonist call” value is “active”.

For the molecule `COc1nccnc1CC(C)C`, the “odorant receptor agonist call” value was “inactive”.

In the case of `CCCCCCC(C)=O`, the “odorant receptor agonist call” value was “inactive”.

For the molecule `c1ccc2scnc2c1`, the “odorant receptor agonist call” value was “active”.

Take `CC(=O)CCC=C(C)C`: the “odorant receptor agonist call” value is “inactive”.

On to `CC1CCC(C(C)C)C(=O)C1` (stereo not given), for which the “odorant receptor agonist call” value is “inactive”.

Regarding `CCCCCCCCCCO`, the “odorant receptor agonist call” value is “active”.

For `CCCCCCCCO`, the “odorant receptor agonist call” value is “active”.

In the case of `CCCCC(CC)CO` (stereo not given), the “odorant receptor agonist call” value was “active”.

For `CC=Cc1ccc(OC)cc1`, the “odorant receptor agonist call” value is “active”.

In the case of `CCCCCCCCC(=O)OCC`, the “odorant receptor agonist call” value is “active”.

`CCCCCCC(=O)OC`: the “odorant receptor agonist call” value is “inactive”.

Take `CCCCOC(=O)CCC`: the “odorant receptor agonist call” value was “inactive”.

Consider `CCCCCCO`, for which the “odorant receptor agonist call” value is “active”.

With `CCCCCCCCC(=O)O`, the “odorant receptor agonist call” value is “active”.

For `CCCCCCCO`, the “odorant receptor agonist call” value is “active”.

As to `CCCCCCCCCC(=O)[O-].[H+]`, the “odorant receptor agonist call” value is “active”.

Source of the values: the M2OR odorant receptor database.
